Test results from ChEMBL document CHEMBL1138778, “Effects of altering the electronics of 2-methoxyestradiol on cell proliferation, on cytotoxicity in human cancer cell cultures, and on tubulin polymerization” (J Med Chem, 2004).

Key:
[1] = tested on: HUVEC; test: Inhibitory concentration against growth of HUVEC […] cell line; assay type: functional, cell-based; conditions: Homo sapiens
Procedure, shortened: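 HUVEC, used up to five passages in EGM with bovine brain extract and antibiotic-antimycotic, seeded at 3000 cells/well and attached overnight. Cells were exposed to compound for 48 h. Proliferation was read by BrdU-incorporation colorimetric ELISA or by cell counting, in triplicate, with experiments repeated at least twice.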

[2] = tested on: MDA-MB-231; test: Inhibitory concentration against growth of MDA-MB-231 cancer cell line; assay type: functional, cell-based; conditions: Homo sapiens
Procedure, shortened: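 MDA-MB-231 cells in DMEM/F12 (1:1) with 10% FBS, seeded at 1000 cells/well and attached overnight. Cells were exposed to compound for 48 h. Proliferation was read by BrdU-incorporation colorimetric ELISA or by cell counting, in triplicate, with experiments repeated at least twice.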

[3] = Growth inhibitory concentration against human cancer cell line; assay type: functional; conditions: Cancer cell lines
Procedure, shortened: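 NCI human cancer cell line antiproliferative screen, tested over 10^-4 to 10^-8 M. GI50 is the concentration giving 50% growth inhibition of each cell line. The mean graph midpoint is the average GI50 across all lines tested, with values outside the range set to 10^-8 or 10^-4 M.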

[4] = tested on: HOP-62; test: Growth inhibitory concentration against human lung cancer HOP-62 cell line; assay type: functional
Procedure, shortened: (§1)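 Screen over 10^-4 to 10^-8 M in a human cancer cell line panel. GI50 is the concentration giving 50% growth inhibition of the individual cell line.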

[5] = tested on: SN12C; test: Growth inhibitory concentration against human renal SN12C cancer cell line; assay type: functional
Procedure, shortened: (§2)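 Human cancer cell line antiproliferative screen, compounds tested over 10^-4 to 10^-8 M. GI50 is the concentration giving 50% growth inhibition of the individual cell line. GI50 values outside the tested range were set to the range limits (10^-8 or 10^-4 M) when averaging across all lines tested to give the mean graph midpoint.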

[6] = tested on: HCT-116; test: Growth inhibitory concentration against human colon cancer HCT116 cell line; assay type: functional; procedure, shortened: as §1
[7] = tested on: SF-539; test: Growth inhibitory concentration against human CNS SF-539 cancer cell line; assay type: functional; procedure, shortened: as §2
[8] = molecular target: Tubulin beta chain (Bos taurus, UniProt Q6B856); test: Inhibitory concentration against bovine brain tubulin polymerization; assay type: functional
Procedure, shortened: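 Bovine brain tubulin, 1.2 mg/mL (12 μM), was preincubated with a range of compound concentrations and then chilled on ice. GTP was added and assembly followed by turbidity at 350 nm for 20 min at 26 °C. IC50 is the concentration halving assembly at 20 min, from at least two independent assays.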

[9] = tested on: OVCAR-3; test: Growth inhibitory concentration against human ovarian OVCAR-3 cancer cell line; assay type: functional; procedure, shortened: as §2
[10] = tested on: DU-145; test: Growth inhibitory concentration against human prostate DU-145 cancer cell line; assay type: functional
Procedure, shortened: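 Human cancer cell line screen across 10^-4 to 10^-8 M compound. GI50 is the concentration giving 50% growth inhibition of the individual cell line. GI50 values below or above the tested range were taken as 10^-8 M or 10^-4 M.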

[11] = tested on: UACC-62; test: Growth inhibitory concentration against human melanoma UACC-62 cancer cell line; assay type: functional; procedure, shortened: as §2
[12] = tested on: MDA-MB-435; test: Growth inhibitory concentration against human breast MDA-MB-435 cancer cell line; assay type: functional; procedure, shortened: as §2

Tubulin beta chain, sequence (Q6B856 whole entry): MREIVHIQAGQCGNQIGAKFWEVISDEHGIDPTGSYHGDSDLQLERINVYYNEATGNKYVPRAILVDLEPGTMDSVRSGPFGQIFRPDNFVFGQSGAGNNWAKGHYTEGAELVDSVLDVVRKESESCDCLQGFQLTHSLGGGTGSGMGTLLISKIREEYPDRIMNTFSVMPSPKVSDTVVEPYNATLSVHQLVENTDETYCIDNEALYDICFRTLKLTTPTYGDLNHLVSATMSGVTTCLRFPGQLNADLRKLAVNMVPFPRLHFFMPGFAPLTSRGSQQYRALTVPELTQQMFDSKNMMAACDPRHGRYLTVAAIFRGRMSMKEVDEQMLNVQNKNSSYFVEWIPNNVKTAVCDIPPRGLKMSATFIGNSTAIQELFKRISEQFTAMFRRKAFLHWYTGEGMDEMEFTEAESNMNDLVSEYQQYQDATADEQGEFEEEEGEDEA

IC50 [2]	SMILES	IC50 [1]	GI50 [3]	GI50 [4]	GI50 [5]	GI50 [6]	GI50 [7]	IC50 [8]	GI50 [9]	GI50 [10]	GI50 [11]	GI50 [12]
650 nM	C/C=C/c1cc2c(cc1O)CC[C@@H]1[C@@H]2CC[C@]2(C)[C@@H](O)CC[C@@H]12	590 nM	–	–	–	–	–	–	–	–	–	–
–	COc1cc2c(cc1O)CC[C@@H]1[C@@H]2CC[C@]2(C)[C@@H](O)CC[C@@H]12 [2-METHOXYESTRADIOL]	–	1300 nM	700 nM	950 nM	470 nM	320 nM	5300 nM	210 nM	1800 nM	360 nM	80 nM
